Assay results as given in article PMC2175342 (Nucleic Acids Research, 2007).
Like-named read-outs stand apart in the source and are kept apart here. One block for each compound: values may come before it.

Tests used:
HeLa cell telomerase [1] = target: T1, HeLa cell telomerase (Homo sapiens, UniProt O14746); test: Semi-quantitative telomerase assay based on the 'stretch PCR' method; type: biochemical; conditions: for Km: natural dNTP substrate, Lineweaver–Burk plot analyses
[2] = tested on: immortalized human B- and T-cell lines; conditions: cited from earlier work
[3] = tested on: telomerase from human leukemia cells and HeLa cells; conditions: cited from earlier work
HeLa cell telomerase [4] = target: T1, HeLa cell telomerase; conditions: cited from earlier work
cherry salmon telomerase = test: Primer extension assay; type: biochemical; conditions: 18-mer (TTAGGG)3 primer, 5 or 20 µM analog
Method in brief: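 Telomerase was partially purified from immature cherry salmon testis (DEAE-cellulose, 70% ammonium sulfate, dialysis). It extended 2 µM (TTAGGG)3 in Tris–HOAc pH 8.5, KOAc, 1 mM MgCl2, 1 mM DTT and 5 µM [α-32P]dTTP. Either 200 µM dATP with 0/5 µM dGTP plus 0/5/20 µM dGTP-analog, or 200 µM dGTP with 0/5 µM dATP plus 0/5/20 µM dATP-analog. Run 1 h at 25°C, then RNase A/proteinase K, 20% PAGE–7 M urea, phosphorimaging.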

T1 sequence (O14746 whole entry): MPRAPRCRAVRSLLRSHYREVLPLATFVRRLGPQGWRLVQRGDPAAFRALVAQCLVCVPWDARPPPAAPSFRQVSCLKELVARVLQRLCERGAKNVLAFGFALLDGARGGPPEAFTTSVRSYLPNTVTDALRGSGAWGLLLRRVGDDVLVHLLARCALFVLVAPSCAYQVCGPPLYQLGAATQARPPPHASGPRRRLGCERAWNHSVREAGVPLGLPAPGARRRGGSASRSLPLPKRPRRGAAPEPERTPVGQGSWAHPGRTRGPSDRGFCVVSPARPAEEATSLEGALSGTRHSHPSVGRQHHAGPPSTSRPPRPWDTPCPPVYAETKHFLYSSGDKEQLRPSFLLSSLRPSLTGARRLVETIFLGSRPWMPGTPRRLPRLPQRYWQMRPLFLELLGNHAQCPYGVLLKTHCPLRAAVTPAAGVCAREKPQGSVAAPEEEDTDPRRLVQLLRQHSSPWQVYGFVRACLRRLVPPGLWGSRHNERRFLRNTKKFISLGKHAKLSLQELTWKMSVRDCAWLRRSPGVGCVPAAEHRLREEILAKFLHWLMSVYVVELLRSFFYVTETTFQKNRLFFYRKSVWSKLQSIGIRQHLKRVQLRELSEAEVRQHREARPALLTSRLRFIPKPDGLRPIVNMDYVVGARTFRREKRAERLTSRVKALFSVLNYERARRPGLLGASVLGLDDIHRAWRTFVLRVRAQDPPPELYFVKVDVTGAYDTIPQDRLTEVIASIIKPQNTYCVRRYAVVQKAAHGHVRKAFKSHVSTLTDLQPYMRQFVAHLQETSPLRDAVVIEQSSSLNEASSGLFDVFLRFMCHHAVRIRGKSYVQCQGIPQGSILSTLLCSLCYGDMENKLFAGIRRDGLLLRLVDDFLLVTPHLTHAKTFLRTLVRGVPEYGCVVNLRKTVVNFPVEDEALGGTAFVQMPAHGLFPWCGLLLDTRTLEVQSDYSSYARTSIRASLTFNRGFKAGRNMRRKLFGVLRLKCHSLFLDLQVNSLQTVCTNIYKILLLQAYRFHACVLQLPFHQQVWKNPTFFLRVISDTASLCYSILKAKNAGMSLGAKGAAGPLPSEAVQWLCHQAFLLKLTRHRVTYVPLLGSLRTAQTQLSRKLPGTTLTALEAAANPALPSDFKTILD
T1 sequence (O60832 whole entry partner): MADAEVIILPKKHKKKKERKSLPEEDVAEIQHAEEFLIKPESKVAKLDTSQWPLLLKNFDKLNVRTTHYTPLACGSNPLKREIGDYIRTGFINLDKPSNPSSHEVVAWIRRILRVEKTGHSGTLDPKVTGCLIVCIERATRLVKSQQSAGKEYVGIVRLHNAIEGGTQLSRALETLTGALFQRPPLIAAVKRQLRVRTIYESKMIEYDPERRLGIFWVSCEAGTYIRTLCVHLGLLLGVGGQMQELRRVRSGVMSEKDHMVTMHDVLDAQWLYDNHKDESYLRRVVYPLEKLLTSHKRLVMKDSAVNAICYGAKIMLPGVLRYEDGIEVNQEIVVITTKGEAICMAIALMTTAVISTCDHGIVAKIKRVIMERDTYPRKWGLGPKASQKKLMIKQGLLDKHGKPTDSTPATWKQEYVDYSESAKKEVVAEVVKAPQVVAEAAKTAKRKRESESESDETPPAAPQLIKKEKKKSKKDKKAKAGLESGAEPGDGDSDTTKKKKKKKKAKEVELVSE
T1 sequence (Q9NX24 whole entry partner): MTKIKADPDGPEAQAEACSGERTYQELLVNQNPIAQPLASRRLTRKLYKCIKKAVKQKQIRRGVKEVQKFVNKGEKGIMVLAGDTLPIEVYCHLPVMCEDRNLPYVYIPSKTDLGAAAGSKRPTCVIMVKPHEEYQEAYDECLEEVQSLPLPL
T1 sequence (Q9NPE3 whole entry partner): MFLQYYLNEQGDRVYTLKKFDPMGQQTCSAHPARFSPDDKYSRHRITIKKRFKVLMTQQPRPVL
T1 sequence (Q9NY12 whole entry partner): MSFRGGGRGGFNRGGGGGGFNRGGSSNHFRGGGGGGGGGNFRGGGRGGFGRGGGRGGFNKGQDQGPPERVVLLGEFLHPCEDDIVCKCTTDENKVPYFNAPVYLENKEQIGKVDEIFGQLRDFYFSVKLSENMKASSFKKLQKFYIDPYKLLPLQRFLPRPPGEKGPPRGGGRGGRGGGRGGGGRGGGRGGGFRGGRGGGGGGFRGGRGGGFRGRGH
T1 sequence (Q9BUR4 whole entry partner): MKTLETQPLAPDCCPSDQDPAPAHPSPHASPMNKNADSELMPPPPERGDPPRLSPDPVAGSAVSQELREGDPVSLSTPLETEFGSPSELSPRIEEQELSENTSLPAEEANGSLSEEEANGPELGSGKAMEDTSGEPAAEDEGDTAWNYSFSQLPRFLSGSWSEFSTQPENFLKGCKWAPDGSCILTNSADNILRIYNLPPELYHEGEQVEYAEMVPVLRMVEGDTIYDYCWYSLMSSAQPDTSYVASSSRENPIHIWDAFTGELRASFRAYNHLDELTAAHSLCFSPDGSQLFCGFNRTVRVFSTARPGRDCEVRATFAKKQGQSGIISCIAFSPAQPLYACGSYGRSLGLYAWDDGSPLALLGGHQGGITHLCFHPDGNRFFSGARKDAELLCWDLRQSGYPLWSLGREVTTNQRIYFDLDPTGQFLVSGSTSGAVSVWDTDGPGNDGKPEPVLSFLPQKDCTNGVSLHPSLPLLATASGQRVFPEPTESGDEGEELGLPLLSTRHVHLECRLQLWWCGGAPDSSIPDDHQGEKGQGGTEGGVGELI

Ki (HeLa cell telomerase [1]): 15000 nM | inhibitory effects on human telomerase (HeLa cell telomerase [1]; Figure 2B): weak | inhibition mode (HeLa cell telomerase [1]; Lineweaver–Burk plots, versus the corresponding dNTP): nearly competitive
Compound: Cc1cn([C@H]2C[C@H](N=[N+]=[N-])[C@@H](COP(=O)(O)OP(=O)(O)OP(=O)(O)O)O2)c(=O)[nH]c1=O [AZTTP, 3′-Azido-3′-deoxythymidine 5′-triphosphate]

Km (HeLa cell telomerase [1]): 8.2 ± 2.1 µM
Compound: Nc1nc2c(ncn2[C@H]2C[C@H](O)[C@@H](COP(=O)(O)OP(=O)(O)OP(=O)(O)O)O2)c(=O)[nH]1 [dGTP]
Km [3]: 8 to 12 µM

Km (HeLa cell telomerase [1]): 7.9 ± 1.8 µM
Compound: Cc1cn([C@H]2C[C@H](O)[C@@H](COP(=O)(O)OP(=O)(O)OP(=O)(O)O)O2)c(=O)[nH]c1=O [dTTP]
Km [3]: 8 to 12 µM

The next lines start with the compound.

Compound: Nc1ncnc2c1ncn2[C@H]1C[C@H](O)[C@@H](COP(=O)(O)OP(=O)(O)OP(=O)(O)O)O1 [dATP]
Km (HeLa cell telomerase [1]): 0.97 ± 0.31 µM

Compound: Nc1nc2c(ncn2[C@H]2CC[C@@H](CO)O2)c(=O)[nH]1 [ddG, 2′,3′-dideoxyguanosine]
telomere DNA shortening ([2]; 10 µM, long-term treatment): reproducible progressive telomere DNA shortening | effects on cell population doubling rates or morphology [2]: did not have observable effects

Compound: Nc1nc2c(ncn2[C@H]2CC[C@@H](COP(=O)(O)OP(=O)(O)OP(=O)(O)O)O2)c(=O)[nH]1 [ddGTP]
Ki (HeLa cell telomerase [4]): 650 nM | primer extension product with analog instead of dGTP or dATP (cherry salmon telomerase): distinct 22-mer product

Compound: Nc1nc2c(ncn2[C@@H]2O[C@H](COP(=O)(O)OP(=O)(O)OP(=O)(O)O)[C@@H](O)[C@@H]2O)c(=O)[nH]1 [araGTP, 9-β-D-Arabinofuranosylguanine 5′-triphosphate]
Ki (HeLa cell telomerase [4]): 1200 nM
